Calls of active or inactive are those of the source. The rule behind the calls is not given here.
Columns and labels:
Mus musculus [1] = assay: Neurotoxicity in Kunming mouse at 100 mg/kg, ip after 4 hrs; type: toxicity, organism-based; set-up: dose 100 mg/kg, route intraperitoneal; conditions: in vivo
Summary of the method: (§1)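 Rotarod neurotoxicity in KunMing mice (18–22 g) trained on a 3.2 cm diameter rod at 10 rpm. Compounds in DMSO were given i.p. at 30, 100 and 300 mg/kg, three mice per dose, and tested at 0.5 h and 4 h after dosing.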

Mus musculus [2] = assay: Anticonvulsant activity in Kunming mouse assessed as protection against maximal electric shock-induced seizures at 100 mg/kg, ip measured after 0.5 hrs; type: functional, organism-based; set-up: dose 100 mg/kg
Summary of the method: (§2)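 KunMing mice (18–22 g), compounds dissolved in DMSO, given i.p. at 30, 100 and 300 mg/kg, three mice per dose. Current applied through corneal electrodes for 0.2 s at 0.5 h and 4 h after dosing. Protection is abolition of tonic hind-leg extension, scored as protected/tested.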

Mus musculus [3] = assay: Anticonvulsant activity against maximal electric shock-induced seizures in ip dosed Kunming mouse assessed as median effective dose; type: functional
Summary of the method: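 Phase-II MES test in KunMing mice (18–22 g), DMSO vehicle, corneal electrode stimulus 0.2 s. Groups of 10 mice got a range of i.p. doses until at least three points fell within 10–90% seizure protection, giving the median effective dose. Endpoint is abolition of tonic hind-leg extension.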

Mus musculus [4] = assay: Anticonvulsant activity in Kunming mouse assessed as protection against maximal electric shock-induced seizures at 300 mg/kg, ip measured after 0.5 hrs; type: functional, organism-based; set-up: dose 300 mg/kg; summary of the method: as §2
Mus musculus [5] = assay: Anticonvulsant activity in Kunming mouse assessed as protection against maximal electric shock-induced seizures at 30 mg/kg, ip measured after 0.5 hrs; type: functional, organism-based; set-up: dose 30 mg/kg; summary of the method: as §2
Mus musculus [6] = species on record: Mus musculus; assay: Protective index, ratio of TD50 for neurotoxicity in Kunming mouse to ED50 for inhibition of MES-induced seizures in Kunming mouse; type: functional
Mus musculus [7] = assay: Anticonvulsant activity in Kunming mouse assessed as protection against maximal electric shock-induced seizures at 100 mg/kg, ip measured after 4 hrs; type: functional, organism-based; set-up: dose 100 mg/kg; summary of the method: as §2
Mus musculus [8] = assay: Anticonvulsant activity in Kunming mouse assessed as protection against maximal electric shock-induced seizures at 300 mg/kg, ip measured after 4 hrs; type: functional, organism-based; set-up: dose 300 mg/kg; summary of the method: as §2
Mus musculus [9] = assay: Anticonvulsant activity in Kunming mouse assessed as protection against maximal electric shock-induced seizures at 30 mg/kg, ip measured after 4 hrs; type: functional, organism-based; set-up: dose 30 mg/kg; summary of the method: as §2
[10] = Neurotoxicity in ip dosed Kunming mouse by rotarod test; type: toxicity, organism-based; conditions: in vivo
Summary of the method: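 Phase-II rotarod test in KunMing mice trained on a 3.2 cm rod at 10 rpm, DMSO vehicle. Groups of 10 mice got graded i.p. doses until at least three points fell within 10–90% minimal neurotoxicity, giving the median toxic dose.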

Mus musculus [11] = assay: Neurotoxicity in Kunming mouse at 300 mg/kg, ip after 4 hrs; type: toxicity, organism-based; set-up: dose 300 mg/kg, route intraperitoneal; conditions: in vivo; summary of the method: as §1
Mus musculus [12] = assay: Neurotoxicity in Kunming mouse at 100 mg/kg, ip after 0.5 hrs; type: toxicity, organism-based; set-up: dose 100 mg/kg, route intraperitoneal; conditions: in vivo; summary of the method: as §1
Mus musculus [13] = assay: Neurotoxicity in Kunming mouse at 300 mg/kg, ip after 0.5 hrs; type: toxicity, organism-based; set-up: dose 300 mg/kg, route intraperitoneal; conditions: in vivo; summary of the method: as §1

SMILES | Activity (Mus musculus [1]) | Activity (Mus musculus [2]) | ED50 (Mus musculus [3]) [mg/kg] | Activity (Mus musculus [4]) | Activity (Mus musculus [5]) | Ratio TD50/ED50 (Mus musculus [6]) | Activity (Mus musculus [7]) | Activity (Mus musculus [8]) | Activity (Mus musculus [9]) | TD50 [10] [mg/kg] | Activity (Mus musculus [11]) | Activity (Mus musculus [12]) | Activity (Mus musculus [13])
O=C1CC(c2ccccc2)n2ncnc2N1 (centres undefined) | Non-toxic | Active | 51.9 | Active | inactive | 10.5 | inactive | inactive | inactive | 548 | Non-toxic | Non-toxic | –
O=C1CC(c2ccccc2Br)n2ccnc2N1 (centres undefined) | – | – | – | Active | inactive | – | inactive | inactive | inactive | – | – | – | –
O=C1CC(c2ccccc2)n2ncnc2N1Cc1ccccc1 (centres undefined) | – | – | – | – | inactive | – | inactive | inactive | inactive | – | – | – | –
O=C1CC(c2ccccc2F)n2nccc2N1 (centres undefined) | Non-toxic | Active | 47.3 | Active | – | 2.5 | inactive | inactive | inactive | 118 | Non-toxic | – | Toxic
CCC1(c2ccccc2)C(=O)NC(=O)NC1=O [PHENOBARBITAL] | – | – | 21.8 | – | – | – | – | – | – | – | – | – | –
O=C1CC(c2ccccc2Cl)n2c(nc3ccccc32)N1 (centres undefined) | – | inactive | – | inactive | inactive | – | inactive | inactive | inactive | – | – | – | –
O=C1CC(c2ccccc2Br)n2nccc2N1 (centres undefined) | Non-toxic | Active | 39.4 | Active | inactive | 3.4 | inactive | inactive | inactive | 132 | Non-toxic | – | Toxic
CN1C(=O)CC(c2ccccc2)n2ncnc21 (centres undefined) | – | – | – | Active | inactive | – | inactive | inactive | inactive | – | – | – | –
O=C1CC(c2ccc(Br)cc2)n2ncnc2N1 (centres undefined) | – | inactive | – | – | inactive | – | inactive | inactive | inactive | – | – | – | –
O=C1CC(c2ccccc2)n2nccc2N1 (centres undefined) | Non-toxic | Active | 47.3 | Active | – | 2.5 | inactive | inactive | inactive | 118 | Non-toxic | – | Toxic
O=C1CC(c2ccccc2F)n2ncnc2N1 (centres undefined) | Non-toxic | Active | 31.7 | Active | – | 14.4 | inactive | inactive | inactive | 456 | Non-toxic | Non-toxic | –
O=C1CC(c2ccccc2F)n2c(nc3ccccc32)N1 (centres undefined) | – | inactive | – | inactive | inactive | – | inactive | inactive | inactive | – | – | – | –
O=C1CC(c2ccc(Cl)cc2Cl)n2ncnc2N1 (centres undefined) | – | inactive | – | inactive | inactive | – | inactive | inactive | inactive | – | – | – | –
O=C1CC(c2ccccc2Cl)n2nccc2N1 (centres undefined) | Non-toxic | Active | 63.4 | Active | inactive | 1.5 | inactive | inactive | inactive | 94.7 | Non-toxic | – | Toxic
O=C1CC(c2ccccc2)n2c(nc3ccccc32)N1 (centres undefined) | – | inactive | – | inactive | inactive | – | inactive | inactive | inactive | – | – | – | –
O=C1CC(c2ccccc2F)n2ccnc2N1 (centres undefined) | Non-toxic | Active | 88 | Active | inactive | 4.4 | inactive | inactive | inactive | 387 | Non-toxic | Non-toxic | –
Cc1ccc(C2CC(=O)Nc3ncnn32)cc1 (centres undefined) | – | – | – | Active | inactive | – | inactive | inactive | inactive | – | – | – | –
O=C1CC(c2cccc(Cl)c2)n2ncnc2N1 (centres undefined) | Non-toxic | Active | 47.3 | Active | inactive | 11.2 | inactive | inactive | inactive | 528 | Non-toxic | Non-toxic | –
O=C1CC(c2ccccc2Cl)n2ncnc2N1 (centres undefined) | Non-toxic | Active | 25.5 | Active | Active | 18.2 | inactive | inactive | inactive | 465 | Non-toxic | Non-toxic | –
O=C1CC(c2ccccc2Cl)n2ccnc2N1 (centres undefined) | – | – | – | Active | inactive | – | inactive | inactive | inactive | – | – | – | –
O=C1CC(c2ccccc2Br)n2c(nc3ccccc32)N1 (centres undefined) | – | inactive | – | inactive | inactive | – | inactive | inactive | inactive | – | – | – | –
O=C1CC(c2ccc(Cl)cc2)n2ncnc2N1 (centres undefined) | – | – | – | Active | inactive | – | inactive | inactive | inactive | – | – | – | –
O=C1CC(c2cccc(F)c2)n2ncnc2N1 (centres undefined) | – | inactive | – | – | inactive | – | inactive | inactive | inactive | – | – | – | –
COc1ccccc1C1CC(=O)Nc2ncnn21 (centres undefined) | – | inactive | – | – | inactive | – | inactive | inactive | inactive | – | – | – | –
COc1ccc(C2CC(=O)Nc3ncnn32)cc1 (centres undefined) | – | inactive | – | – | inactive | – | inactive | inactive | inactive | – | – | – | –
CCCCCCN1C(=O)CC(c2ccccc2)n2ncnc21 (centres undefined) | – | – | – | – | inactive | – | inactive | inactive | inactive | – | – | – | –
O=C1CC(c2ccc(F)cc2)n2ncnc2N1 (centres undefined) | – | inactive | – | – | inactive | – | inactive | inactive | inactive | – | – | – | –

Reference: ChEMBL document CHEMBL1806414, “Synthesis and anticonvulsant activity of 7-phenyl-6,7-dihydro-[1,2,4]triazolo[1,5-a]pyrimidin-5(4H)-ones and their derivatives” (Eur J Med Chem, 2011)
